# Laboratory results: ChEMBL document CHEMBL1123508, “Relationship between lipophilic character and urinary excretion of nitroimidazoles and nitrothiazoles in rats” (J Med Chem, 1986)
# Assays:
# [1] = system: Rattus norvegicus; experiment: The total 36 hr urinary excretion of unchanged compound reported as log (percent X 10) of the administered dose; details: in vivo
# [2] = The amount of unchanged compound in urine collected at 0-54 hr after treatment; details: rat
# [3] = system: Rattus norvegicus; experiment: The total 72 hr urinary excretion of unchanged compound reported as log (percent X 10) of the administered dose; details: in vivo
# [4] = Partition coefficient (logP); details: octanol/water
# [5] = octanol/water
# [6] = system: Rattus norvegicus; experiment: The total 54 h urinary excretion of unchanged compound reported as log (percent X 10) of the administered dose; details: in vivo
# [7] = system: Rattus norvegicus; experiment: The total 18 hr urinary excretion of unchanged compound reported as log (percent X 10) of the administered dose; details: in vivo
# [8] = The amount of unchanged compound in urine collected at 0-36 hr after treatment; details: rat
# [9] = The amount of unchanged compound in urine collected at 0-72 h after treatment; details: rat
# [10] = The amount of unchanged compound detected in urine collected at 0-18 hr after treatment; details: rat
# [11] = organism: Rattus norvegicus; experiment: (§1) The amount of the unchanged form of compound detected in the urine samples collected at 0-18 hr after the treatment by HPLC technique; format: functional
# How it was run: (§2)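 Female Sprague-Dawley rats (200 ± 20 g) on chow diet, three per compound, dosed ip in Me2SO (50 μmol mL⁻¹ kg⁻¹). Urine pooled over 0-18 h. One mL urine was spiked with internal standard and extracted, the residue was taken up in 200 μL methanol, and 10-20 μL was injected for HPLC of the unchanged drug. Values expressed as log (percent × 10) of dose.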
# [12] = system: Rattus norvegicus; experiment: The total 18 hr urinary excretion of the unchanged form of compound in urine was reported as log (percent X 10) of the administered dose by HPLC technique; format: ADME, organism-based; details: in vivo; how it was run: as §2
# [13] = as §1; format: ADME, organism-based; details: rat, read-out: Amount excreted; how it was run: as §2
# [14] = The octanol/water partition coefficient was determined; format: physicochemical; details: read-out: Log K
# How it was run: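 Classical shake-flask octanol/water partitioning with 1 M ammonium chloride buffer, pH 9.0, as the aqueous phase. For one compound the aqueous phase was 0.14 M sodium acetate-barbital buffer, pH 3.6. Concentrations in the octanol and/or aqueous layer were read by UV spectrophotometry.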
# [15] = organism: Rattus norvegicus; details: in vivo, 18 h
# [16] = in vivo; details: rat, urine
Log BR [1],dose excreted [2] [%],Log BR [3],logP [4],Log k' [5],Log BR [6],Log BR [7],dose excreted [8] [%],dose excreted [9] [%],dose excreted [10] [%],log(10 × % of dose excreted unchanged in urine) [12],dose excreted [13] [%],logP [14],Log BR [15],dose excreted [16] [%],SMILES,Amount excreted [11] [%]
1.529,3.4,1.529,2.03,0.659,1.529,1.529,3.4,3.4,,,,,,,O=[N+]([O-])c1cnc(/C=C/c2ccc3c(c2)OCO3)n1CCO,
2.754,60.6,2.81,-0.03,-0.11,2.782,2.513,56.8,64.9,32.6,,,,,,Cn1c([N+](=O)[O-])cnc1CO,
2.113,12.9,2.113,1,0.455,2.113,1.613,12.9,12.9,4.1,,,,,,Cn1c([N+](=O)[O-])cnc1C1CC1,
2.811,64.7,2.811,-0.43,-0.049,2.811,2.687,64.7,64.7,48.6,,,,,,Nc1ncc(S(=O)(=O)c2ccc([N+](=O)[O-])cc2)s1,
2.446,28,2.448,-0.35,-0.097,2.448,2.401,27.9,28,25.2,2.394,,,,,Cc1ncc([N+](=O)[O-])n1CCS(C)(=O)=O,24.8
2.33,23.1,2.364,0.9,0.465,2.364,1.826,21.5,23.1,6.7,1.819,6.5,,,,COC(=S)NCCn1c([N+](=O)[O-])cnc1C [CARNIDAZOLE],
2.455,28.5,2.455,-0.38,0.021,2.455,2.369,28.5,28.5,23.4,,,,,,CCN(CC)CCOCCn1c([N+](=O)[O-])cnc1C,
2.27,18.6,2.27,,0.028,2.27,2.155,18.6,18.6,14.3,,,,,,Cc1ncc([N+](=O)[O-])n1CC(=O)N1CCN(C(=O)Cn2c([N+](=O)[O-])cnc2C)CC1,
1.861,7.3,1.861,0.92,0.363,1.861,1.663,7.3,7.3,4.6,,,,,,O=C1NCCN1c1ncc([N+](=O)[O-])s1 [NIRIDAZOLE],
2.202,16,2.202,0.85,0.423,2.202,2.142,16,16,13.8,2.054,11.3,,,,Cn1c([N+](=O)[O-])cnc1/C=C/c1ccnc(N)n1 [AZANIDAZOLE],
2.808,66.4,2.822,,-0.199,2.822,2.155,64.3,66.4,14.3,,,-0.63,,,Cc1ncc([N+](=O)[O-])n1CC(O)CO (centres undefined),
2.59,42.1,2.701,-0.3,-0.115,2.701,2.569,38.9,42.1,37.1,2.549,35.4,,,,Cc1ncc([N+](=O)[O-])n1CC(=O)Nc1ncccn1,
2.477,29.9,2.477,-0.69,-0.067,2.477,2.025,29.9,29.9,10.6,2.023,10.4,,,,Cn1c([N+](=O)[O-])cnc1C=O,
2.822,66.3,2.822,-0.36,-0.125,2.822,2.468,66.3,66.3,29.4,2.436,27.3,,,,CCS(=O)(=O)CCn1c([N+](=O)[O-])cnc1C [TINIDAZOLE],
2.358,22.8,2.358,0.31,0.199,2.358,2.26,22.8,22.8,18.2,,,,2.196,15.7,Cc1ncc([N+](=O)[O-])n1CC(O)Cn1c([N+](=O)[O-])cnc1C,
2.719,52.4,2.719,,0.188,2.719,2.639,52.4,52.4,43.6,,,,,,O=[N+]([O-])c1cncn1CCN1CCOCC1 [NIMORAZOLE],
2.692,49.2,2.692,-0.1,-0.067,2.692,2.484,49.2,49.2,30.5,2.407,25,,,,Cc1ncc([N+](=O)[O-])n1CCO [METRONIDAZOLE],
2.28,21.7,2.337,-1,-0.199,2.337,1.4,19,21.7,2.5,,,,,,Cn1c([N+](=O)[O-])cnc1/C=C(\Oc1ccccc1)C(=O)O,
1.96,9.1,1.96,1.06,0.45,1.96,1.633,9.1,9.1,4.3,1.398,2.5,,,,CC(C)c1ncc([N+](=O)[O-])n1C [IPRONIDAZOLE],
2.713,51.7,2.713,-0.08,0.058,2.713,2.561,51.7,51.7,36.4,,,,,,CCC(CC)C(O)Cn1c([N+](=O)[O-])cnc1C (centres undefined),
2.471,36.9,2.625,,,2.567,2.121,29.6,42.1,13.2,2.068,11.7,,,,Cc1ncc([N+](=O)[O-])n1CC(O)CCl (centres undefined) [ORNIDAZOLE],

SMILES,Log BR [1],dose excreted [2] [%],Log BR [3],logP [4],Log k' [5],Log BR [6],Log BR [7],dose excreted [8] [%],dose excreted [9] [%],dose excreted [10] [%],log(10 × % of dose excreted unchanged in urine) [12],dose excreted [13] [%],logP [14],Log BR [15],dose excreted [16] [%],Amount excreted [11] [%]
O=[N+]([O-])c1c[nH]cn1,2.601,46.1,2.664,,0,2.664,2.529,39.9,46.1,33.8,,,,,,
CN1CCN(Cc2ncc([N+](=O)[O-])n2C)CC1,2.658,45.5,2.658,-0.33,0.014,2.658,2.62,45.5,45.5,41.7,,,,,,
